Source: PubChem BioAssay AID463186 (The Scripps Research Institute Molecular Screening Center, 2010)
Calls of active or inactive are those of the source.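 How the source made its calls: active means mean luminescence fold change over vehicle of at least 10; inactive means the rest.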

Molecular target: G2/mitotic-specific cyclin-B1 (Homo sapiens) (UniProt P14635)
Test: cyclin B degradation inhibitors, late-stage follow-up, selectivity assay for Wee1 degradation inhibitor project, cell-based, HeLa, luciferase fusion, luminescence, powder samples (AID 463186)
Details: HeLa cyclin B-luciferase stability, at 0.1 µM, hits give high values
In short: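 System: HeLa cells transiently expressing cyclin B–luciferase fusion reporter | Doses: Single nominal dose of 100 nM (0.1 µM) per compound | Timing: 48 h transfection, then 20 h compound exposure at 37 °C | Technique: Luminescence of luciferase reporter | Read-out basis: Mean fold-change in luminescence relative to DMSO-treated cells | Repeats: Four replicate wells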

Sequence of G2/mitotic-specific cyclin-B1 (Homo sapiens) (P14635 whole entry, looked up, the tested form may be a part): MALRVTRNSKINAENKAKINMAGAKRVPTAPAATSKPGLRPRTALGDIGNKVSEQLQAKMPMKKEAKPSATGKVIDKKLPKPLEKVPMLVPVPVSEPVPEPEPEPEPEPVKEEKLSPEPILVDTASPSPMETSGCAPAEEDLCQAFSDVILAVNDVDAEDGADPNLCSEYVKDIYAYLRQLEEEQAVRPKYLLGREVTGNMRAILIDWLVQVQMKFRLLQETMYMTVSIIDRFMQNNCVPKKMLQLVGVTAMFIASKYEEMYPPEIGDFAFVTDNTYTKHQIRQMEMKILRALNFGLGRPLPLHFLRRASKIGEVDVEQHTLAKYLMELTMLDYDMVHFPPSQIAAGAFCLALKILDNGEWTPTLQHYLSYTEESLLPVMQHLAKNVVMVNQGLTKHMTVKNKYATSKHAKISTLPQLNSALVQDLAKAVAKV

fold change | Compound
4.15 (inactive) | c1ccc2[nH]c(CNc3nc(N4CCOCC4)nc4c3ncn4-c3ccsc3)nc2c1
2.62 (inactive) | O=[N+]([O-])c1cccc2[nH]c(CNc3nc(N4CCOCC4)nc4c3ncn4-c3ccsc3)nc12
